Common to all, as to assay type: cell-based, human
One experiment relates to HaCaT. In words: MTT cell viability/proliferation assay, HaCaT. The note with it: read-out: HaCaT IC50. The essentials:
(§1)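 Human lines grown at 37 °C, 5% CO2 with 10% FBS: U-118 MG in DMEM; T98G and HaCaT in EMEM. Seeded 1 × 10⁴ cells/well, left 24 h, then exposed 48 h to test compound at 7.81–1000 μg mL⁻¹ (eight twofold steps). MTT added at 0.5 mg mL⁻¹ final for 2 h. Formazan dissolved in DMSO, read at 492 nm against 690 nm reference. IC50 is the mean of ≥3 independent experiments.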

In another experiment the test system is T98G. In words: MTT cell viability/proliferation assay, T98G. The note with it: read-out: T98G IC50. A digest of the protocol:
as §1

Another experiment relates to U-118 MG. In words: MTT cell viability/proliferation assay, U-118 MG. Conditions: read-out: U-118 MG IC50. A digest of the protocol: as §1
Another experiment concerns T98G cells. In words: Colony formation. The note with it: for clonogenic survival compared to control cells: 20 μM; for reduction of cancer cell clonogenic potential: 50 μM. The essentials: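 T98G cells seeded at 500 per well and allowed to adhere 24 h. Exposed to test compound at 2–100 μM in triplicate; after 24 h switched to compound-free medium, 7 days total. Colonies (≥50 cells) methanol-fixed, stained with 1% gentian violet and counted by light microscopy.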

Where [1] appears, read: MTT, 48 hours, glioblastoma multiforme cell line.

Read-outs that look alike come from different tables or passages of the source.

Here are results for seven compounds from paper PMC9069932 (RSC Advances, 2019).

A word on the IC50: it is the concentration that inhibits the measured activity by half.

For `CCOP(=O)(OCC)C(Cc1c(F)c(F)c(Sc2cccc(OC)c2)c(F)c1F)Nc1ccccc1` (stereo not shown) [Compound 2e, Diethyl (1-(phenylamino)-2-(2,3,5,6-tetrafluoro-4-((3-methoxyphenyl)thio)phenyl)ethyl)phosphonate], the IC50 was determined as 10.1 ± 2.2 µM with HaCaT (Homo sapiens, HaCaT, 48 h); 20.4 ± 3.1 µM in the experiment on T98G (Homo sapiens, T98G, 48 h); 21.4 ± 2.7 µM in the experiment on U-118 MG (Homo sapiens, U-118-MG, 48 h). Further, the “clonogenic survival compared to control cells” value in the experiment with T98G cells is 30%. Besides, the “reduction of cancer cell clonogenic potential” value in the experiment on T98G cells worked out at 85%.

Regarding `O=c1[nH]c(=O)n([C@H]2C[C@H](O)[C@@H](CO)O2)cc1F` [Compound 5-FdU, 5-fluoro-2′-deoxyuridine, reference compound], the IC50 came out at 4.42 ± 1.1 µM in the experiment on HaCaT (Homo sapiens, HaCaT, 48 h); 5.57 ± 0.9 µM in the experiment on T98G (Homo sapiens, T98G, 48 h); 23.4 ± 1.6 µM in the experiment on U-118 MG (Homo sapiens, U-118-MG, 48 h).

`CCOP(=O)(OCC)C(Cc1c(F)c(F)c(Sc2cccc(N)c2)c(F)c1F)Nc1ccccc1` (stereo not shown) [Compound 2f, Diethyl (2-(4-((3-aminophenyl)thio)-2,3,5,6-tetrafluorophenyl)-1-(phenylamino)ethyl)phosphonate]: the IC50 in the experiment with HaCaT (Homo sapiens, HaCaT, 48 h) was determined as 18.2 ± 3.4 µM; with T98G (Homo sapiens, T98G, 48 h) it was 25.5 ± 1.9 µM; with U-118 MG (Homo sapiens, U-118-MG, 48 h), 28.1 ± 3.6 µM. In addition, the “clonogenic survival compared to control cells” value in the experiment with T98G cells is 10%. The “reduction of cancer cell clonogenic potential” value with T98G cells is 98%.

Consider `CCOP(=O)(OCC)C(Cc1c(F)c(F)c(SCC(NC(C)=O)C(=O)OC)c(F)c1F)Nc1ccccc1` (stereo not shown) [Compound 2j, Methyl 2-acetamido-3-((4-(2-(diethoxyphosphoryl)-2-(phenylamino)ethyl)-2,3,5,6-tetrafluorophenyl)thio)propanoate], for which the 50% inhibitory concentration (IC50) with HaCaT (Homo sapiens, HaCaT, 48 h) was above 100 µM; with T98G (Homo sapiens, T98G, 48 h), 82.7 ± 15.7 µM; in the experiment with U-118 MG (Homo sapiens, U-118-MG, 48 h), above 100 µM.

`CCOP(=O)(OCC)C(Cc1c(F)c(F)c(F)c(F)c1F)Nc1ccccc1` (stereo not shown) [Compound 1a, Diethyl (2-(perfluorophenyl)-1-(phenylamino)ethyl)phosphonate]: the IC50 in the experiment on HaCaT (Homo sapiens, HaCaT, 48 h) is 56.8 ± 7.4 µM; in the experiment with T98G (Homo sapiens, T98G, 48 h), 40.4 ± 6.2 µM; in the experiment with U-118 MG (Homo sapiens, U-118-MG, 48 h) it was 60.7 ± 8.9 µM.

Take “Diethyl (1-(phenylamino)-2-(2,3,5,6-tetrafluoro-4-(m-tolylthio)phenyl)ethyl)phosphonate [Compound 2b]”: the IC50 was determined as 26.5 ± 4.7 µM in the experiment with HaCaT (MTT, 48 hours, referential healthy cells); 14.5 ± 3.3 µM in the experiment on T98G (setting [1]); 37.9 ± 2.5 µM in the experiment on U-118 MG (setting [1]).

Take `CCOP(=O)(OCC)C(Cc1c(F)c(F)c(Oc2ccc(Cl)cc2)c(F)c1F)Nc1ccccc1` (stereo not shown) [Compound 2r, Diethyl (2-(4-(4-chlorophenoxy)-2,3,5,6-tetrafluorophenyl)-1-(phenylamino)ethyl)phosphonate]: the IC50 in the experiment with HaCaT (Homo sapiens, HaCaT, 48 h) is 48.4 ± 7.4 µM; in the experiment on T98G (Homo sapiens, T98G, 48 h), 70.3 ± 8.3 µM; in the experiment with U-118 MG (Homo sapiens, U-118-MG, 48 h), 79.2 ± 6.4 µM.
